In ChEMBL document CHEMBL1150393, “Evaluation of radiolabeled (hetero)aromatic analogues of N-(2-diethylaminoethyl)-4-iodobenzamide for imaging and targeted radionuclide therapy of melanoma” (J Med Chem, 2008):
Blank lines part the entries; values can stand above or below the compound they belong to.

Experiments:
[1] = Binding affinity to melanin in water; parameters: concentration or dose not given beside the values; conditions: tested as the 125I-labelled form
[2] = Binding affinity to melanin in phosphate buffer solution; parameters: concentration or dose not given beside the values; conditions: tested as the 125I-labelled form
[3] = Partition coefficient, log P in phosphate buffer solution at pH 7.4; type: physicochemical
How it was run: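 Shake-flask partition: 50 µM [¹²⁵I]-labelled compound in phosphate buffer pH 7.4 was mixed with 2 mL n-octanol. Each phase was γ-counted, P was taken as the octanol/buffer activity ratio, and log P was reported.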

[4] = Drug excretion in mouse B16-F0 cells bearing C57BL/6 mouse urine at 0.74 to 0.92 MBq, iv after 72 hrs; type: ADME, organism-based; conditions: in vivo
How it was run: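 Urine was collected from two B16-F0 tumour-bearing C57BL6 mice for up to 72 h after iv tail-vein injection of the [¹²⁵I]-labelled compound (0.1 µmol). Samples were counted to give cumulative urinary excretion as %ID.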

[5] = Biodistribution in tumor of C57BL/6 mouse bearing mouse B16-F0 cells at 0.74 to 0.92 MBq, iv after 1 hr; type: ADME, organism-based, Neoplasm; conditions: in vivo
How it was run: (§1)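 [¹²⁵I]-labelled compound given iv by tail vein (0.1 µmol per mouse) to male C57BL6 mice bearing s.c. B16-F0 flank tumours (5 × 10⁵ cells in PBS). Two mice per time point were killed by CO₂, frozen in liquid nitrogen and cut into 40 µm cryosections, eight slices per mouse. Slice radioactivity was read on a multiwire proportional counter, converted to kBq/g and reported as %ID/g.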

[6] = Biodistribution in tumor of C57BL/6 mouse bearing mouse B16-F0 cells at 0.74 to 0.92 MBq, iv after 3 hrs; type: ADME, organism-based, Neoplasm; conditions: in vivo; how it was run: as §1
[7] = Biodistribution in tumor of C57BL/6 mouse bearing mouse B16-F0 cells at 0.74 to 0.92 MBq, iv after 6 hrs; type: ADME, organism-based, Neoplasm; conditions: in vivo; how it was run: as §1
[8] = Biodistribution in tumor of C57BL/6 mouse bearing mouse B16-F0 cells at 0.74 to 0.92 MBq, iv after 24 hrs; type: ADME, organism-based, Neoplasm; conditions: in vivo; how it was run: as §1
[9] = Biodistribution in tumor of C57BL/6 mouse bearing mouse B16-F0 cells at 0.74 to 0.92 MBq, iv after 72 hrs; type: ADME, organism-based, Neoplasm; conditions: in vivo; how it was run: as §1
[10] = Ratio of drug level in tumor to liver of C57BL/6 mouse bearing mouse B16-F0 cells at 0.74 to 0.92 MBq, iv after 1 hr; type: ADME, organism-based; conditions: in vivo
How it was run: (§2)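 Tumour and organ radioactive concentrations came from whole-body cryosection counting (40 µm slices, eight per mouse, two mice per time) after tail-vein injection of the [¹²⁵I]-labelled compound (0.1 µmol) into male C57BL6 mice bearing s.c. B16-F0 melanoma. Each value is the ratio of the tumour concentration to the organ concentration.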

[11] = Ratio of drug level in tumor to liver of C57BL/6 mouse bearing mouse B16-F0 cells at 0.74 to 0.92 MBq, iv after 3 hrs; type: ADME, organism-based; conditions: in vivo; how it was run: as §2
[12] = Ratio of drug level in tumor to lung of C57BL/6 mouse bearing mouse B16-F0 cells at 0.74 to 0.92 MBq, iv after 1 hr; type: ADME, organism-based; conditions: in vivo; how it was run: as §2
[13] = Biodistribution in intestinal content of C57BL/6 mouse bearing mouse B16-F0 cells at 0.74 to 0.92 MBq, iv after 1 hr; type: ADME, organism-based; conditions: in vivo
How it was run: (§3)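 Male C57BL6 mice with s.c. left-flank B16-F0 melanoma (5 × 10⁵ cells in PBS). Two mice per time point frozen in liquid nitrogen after CO₂ sacrifice. Eight 40 µm whole-body cryosections per mouse read by multiwire proportional counter. cpm/mm² converted to kBq/g and expressed as %ID/g.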

[14] = Biodistribution in intestinal content of C57BL/6 mouse bearing mouse B16-F0 cells at 0.74 to 0.92 MBq, iv after 3 hrs; type: ADME, organism-based; conditions: in vivo; how it was run: as §3
[15] = Biodistribution in intestinal content of C57BL/6 mouse bearing mouse B16-F0 cells at 0.74 to 0.92 MBq, iv after 6 hrs; type: ADME, organism-based; conditions: in vivo; how it was run: as §3
[16] = Biodistribution in intestinal content of C57BL/6 mouse bearing mouse B16-F0 cells at 0.74 to 0.92 MBq, iv after 24 hrs; type: ADME, organism-based; conditions: in vivo; how it was run: as §3
[17] = Biodistribution in Stomach content of C57BL/6 mouse bearing mouse B16-F0 cells at 0.74 to 0.92 MBq, iv after 1 hr; type: ADME, organism-based; conditions: in vivo; how it was run: as §3
[18] = Biodistribution in Stomach content of C57BL/6 mouse bearing mouse B16-F0 cells at 0.74 to 0.92 MBq, iv after 3 hrs; type: ADME, organism-based; conditions: in vivo; how it was run: as §3
[19] = Biodistribution in Stomach content of C57BL/6 mouse bearing mouse B16-F0 cells at 0.74 to 0.92 MBq, iv after 6 hrs; type: ADME, organism-based; conditions: in vivo; how it was run: as §3
Liver [20] = assay: Biodistribution in liver of C57BL/6 mouse bearing mouse B16-F0 cells at 0.74 to 0.92 MBq, iv after 1 hr; type: ADME, organism-based; conditions: in vivo; how it was run: as §3
Liver [21] = assay: Biodistribution in liver of C57BL/6 mouse bearing mouse B16-F0 cells at 0.74 to 0.92 MBq, iv after 3 hrs; type: ADME, organism-based; conditions: in vivo; how it was run: as §3
Muscle tissue [22] = assay: Biodistribution in muscle of C57BL/6 mouse bearing mouse B16-F0 cells at 0.74 to 0.92 MBq, iv after 1 hr; type: ADME, organism-based; conditions: in vivo; how it was run: as §3
Muscle tissue [23] = assay: Biodistribution in muscle of C57BL/6 mouse bearing mouse B16-F0 cells at 0.74 to 0.92 MBq, iv after 3 hrs; type: ADME, organism-based; conditions: in vivo; how it was run: as §3
Pancreas = assay: Biodistribution in pancreas of C57BL/6 mouse bearing mouse B16-F0 cells at 0.74 to 0.92 MBq, iv after 1 hr; type: ADME, organism-based; conditions: in vivo; how it was run: as §3
Lung = assay: Biodistribution in lung of C57BL/6 mouse bearing mouse B16-F0 cells at 0.74 to 0.92 MBq, iv after 1 hr; type: ADME, organism-based; conditions: in vivo; how it was run: as §3
Spleen = assay: Biodistribution in spleen of C57BL/6 mouse bearing mouse B16-F0 cells at 0.74 to 0.92 MBq, iv after 1 hr; type: ADME, organism-based; conditions: in vivo; how it was run: as §1
Kidney = assay: Biodistribution in kidney of C57BL/6 mouse bearing mouse B16-F0 cells at 0.74 to 0.92 MBq, iv after 1 hr; type: ADME, organism-based; conditions: in vivo; how it was run: as §3
Blood = assay: Biodistribution in blood of C57BL/6 mouse bearing mouse B16-F0 cells at 0.74 to 0.92 MBq, iv after 1 hr; type: ADME, organism-based; conditions: in vivo; how it was run: as §3
[24] = Biodistribution in uvea of C57BL/6 mouse bearing mouse B16-F0 cells at 0.74 to 0.92 MBq, iv after 1 hr; type: ADME, organism-based, Uveal tract; conditions: in vivo; how it was run: as §1
[25] = Biodistribution in uvea of C57BL/6 mouse bearing mouse B16-F0 cells at 0.74 to 0.92 MBq, iv after 3 hrs; type: ADME, organism-based, Uveal tract; conditions: in vivo; how it was run: as §1
[26] = Biodistribution in uvea of C57BL/6 mouse bearing mouse B16-F0 cells at 0.74 to 0.92 MBq, iv after 6 hrs; type: ADME, organism-based, Uveal tract; conditions: in vivo; how it was run: as §1
[27] = Biodistribution in uvea of C57BL/6 mouse bearing mouse B16-F0 cells at 0.74 to 0.92 MBq, iv after 24 hrs; type: ADME, organism-based, Uveal tract; conditions: in vivo; how it was run: as §1
[28] = Biodistribution in uvea of C57BL/6 mouse bearing mouse B16-F0 cells at 0.74 to 0.92 MBq, iv after 72 hrs; type: ADME, organism-based, Uveal tract; conditions: in vivo; how it was run: as §1

SMILES: CCN(CC)CCNC(=O)c1cc2c(I)cccc2s1
Activity [1]: 87.6%
Activity [2]: 56.1%

SMILES: CCN(CC)CCNC(=O)c1ccc2cc(I)ccc2n1
Activity [1]: 87.4%
Activity [2]: 43.2%

SMILES: CCN(CC)CCNC(=O)c1c[nH]c2ccc(I)cc2c1=O
Activity [1]: 86.7%
Activity [2]: 59%

SMILES: CCN(CC)CCNC(=O)c1cc2cc(I)ccc2o1
Activity [1]: 87%
Activity [2]: 45.2%

SMILES: CCN(CC)CCNC(=O)c1cn2cc([125I])ccc2n1.Cl.Cl
logD [3]: 0.71
Activity [4]: 36.8%
Drug uptake [5]: 5.7 % ID/g
Drug uptake [6]: 7.1 % ID/g
Drug uptake [7]: 8.1 % ID/g
Drug uptake [8]: 8 % ID/g
Drug uptake [9]: 2.7 % ID/g
Ratio [10]: 1.43
Ratio [11]: 7.21
Ratio [12]: 2.34
Drug uptake [13]: 9.48 % ID/g
Drug uptake [14]: 78.03 % ID/g
Drug uptake [15]: 56.39 % ID/g
Drug uptake [16]: 2.68 % ID/g
Drug uptake [17]: 4.55 % ID/g
Drug uptake [18]: 5.19 % ID/g
Drug uptake [19]: 16.57 % ID/g
Drug uptake (Liver [20]): 3.97 % ID/g
Drug uptake (Liver [21]): 0.99 % ID/g
Drug uptake (Muscle tissue [22]): 0.51 % ID/g
Drug uptake (Muscle tissue [23]): 0.09 % ID/g
Drug uptake (Pancreas): 7.52 % ID/g
Drug uptake (Lung): 2.42 % ID/g
Drug uptake (Spleen): 13.07 % ID/g
Drug uptake (Kidney): 2.99 % ID/g
Drug uptake (Blood): 0.68 % ID/g
Drug uptake [24]: 17.43 % ID/g
Drug uptake [25]: 19.18 % ID/g
Drug uptake [26]: 26.81 % ID/g
Drug uptake [27]: 11.54 % ID/g
Drug uptake [28]: 9.55 % ID/g

Results, then the compound that gave them:

Activity [1]: 80.8%
Activity [2]: 50.9%
SMILES: CCN(CC)CCNC(=O)c1ccc2cc(I)ccc2c1

Activity [1]: 28.1%
Activity [2]: 3.5%
SMILES: CCN(CC)CCNC(=O)c1ccc(I)nc1

Activity [1]: 79.8%
Activity [2]: 43.1%
SMILES: CCN(CC)CCNC(=O)c1cc2cc(I)ccc2[nH]1
